Source: article PMC3220761 (ACS chemical biology, 2011)
Where “and” joins values, the source holds several entries; their conditions need not be identical. Equal entries are not always repeated. Where two headings read alike, the source gives them in different places.

Assays:
[1] = molecular target: T1, α/β1 20S proteasome complex (Salinispora tropica, UniProt A4X744); assay: Proteasome inhibition; type: biochemical
T1 sequence (A4X744 54-279): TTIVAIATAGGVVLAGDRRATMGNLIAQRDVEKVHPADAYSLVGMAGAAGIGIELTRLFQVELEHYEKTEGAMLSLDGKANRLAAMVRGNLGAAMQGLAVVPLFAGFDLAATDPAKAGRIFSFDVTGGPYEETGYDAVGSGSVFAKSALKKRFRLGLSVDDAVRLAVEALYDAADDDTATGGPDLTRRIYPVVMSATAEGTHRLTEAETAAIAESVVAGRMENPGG
T1 sequence (A4X745 1-260 partner): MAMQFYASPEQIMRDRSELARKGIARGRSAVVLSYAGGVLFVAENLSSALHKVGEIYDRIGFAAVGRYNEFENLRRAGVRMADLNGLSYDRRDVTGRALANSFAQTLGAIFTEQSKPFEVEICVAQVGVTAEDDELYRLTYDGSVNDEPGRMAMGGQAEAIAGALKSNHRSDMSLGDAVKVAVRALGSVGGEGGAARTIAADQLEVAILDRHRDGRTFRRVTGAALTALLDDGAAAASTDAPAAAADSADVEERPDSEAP

[2] = molecular target: T2, α/SalI 20S proteasome complex (Salinispora tropica, UniProt A4X3P0); assay: Proteasome inhibition; type: biochemical; conditions: for fold increase in IC50 with the α/SalI complex in comparison to the α/β1 complex (resistance): α/SalI versus α/β1
T2 sequence (A4X3P0 49-282): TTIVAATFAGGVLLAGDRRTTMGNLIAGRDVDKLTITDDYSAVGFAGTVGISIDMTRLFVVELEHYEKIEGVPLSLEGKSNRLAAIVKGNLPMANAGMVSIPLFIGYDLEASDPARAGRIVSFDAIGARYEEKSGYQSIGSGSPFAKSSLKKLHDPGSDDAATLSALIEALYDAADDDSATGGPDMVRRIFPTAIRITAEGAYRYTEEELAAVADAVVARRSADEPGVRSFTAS
T2 sequence (A4X745 1-260 partner): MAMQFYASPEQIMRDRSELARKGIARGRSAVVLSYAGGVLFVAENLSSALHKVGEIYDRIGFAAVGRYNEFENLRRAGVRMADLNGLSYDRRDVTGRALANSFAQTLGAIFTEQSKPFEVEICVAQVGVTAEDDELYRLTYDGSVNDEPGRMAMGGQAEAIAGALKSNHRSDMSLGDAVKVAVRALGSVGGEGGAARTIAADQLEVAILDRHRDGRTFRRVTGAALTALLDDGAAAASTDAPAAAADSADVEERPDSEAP

[3] = molecular target: T3, α/β1 M45F proteasome complex (Salinispora tropica, UniProt A4X744, M98F); assay: Proteasome inhibition; type: biochemical
T3 sequence (A4X744 54-279 M98F): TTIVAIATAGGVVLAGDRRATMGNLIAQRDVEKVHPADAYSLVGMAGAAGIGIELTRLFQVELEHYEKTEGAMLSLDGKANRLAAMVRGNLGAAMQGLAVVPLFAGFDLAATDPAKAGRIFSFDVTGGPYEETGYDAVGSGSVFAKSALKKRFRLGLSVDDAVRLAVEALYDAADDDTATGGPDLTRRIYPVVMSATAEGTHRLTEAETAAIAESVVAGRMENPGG
T3 sequence (A4X745 1-260 partner): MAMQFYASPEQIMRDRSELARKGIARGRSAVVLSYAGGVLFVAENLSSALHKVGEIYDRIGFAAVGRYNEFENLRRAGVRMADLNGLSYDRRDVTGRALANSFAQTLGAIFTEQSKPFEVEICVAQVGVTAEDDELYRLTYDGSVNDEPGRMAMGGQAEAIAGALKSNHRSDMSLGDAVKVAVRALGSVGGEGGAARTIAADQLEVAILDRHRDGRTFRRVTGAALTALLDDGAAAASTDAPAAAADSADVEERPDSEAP

[4] = molecular target: T4, α/β1 A49V proteasome complex (Salinispora tropica, UniProt A4X744, A102V); assay: Proteasome inhibition; type: biochemical
T4 sequence (A4X744 54-279 A102V): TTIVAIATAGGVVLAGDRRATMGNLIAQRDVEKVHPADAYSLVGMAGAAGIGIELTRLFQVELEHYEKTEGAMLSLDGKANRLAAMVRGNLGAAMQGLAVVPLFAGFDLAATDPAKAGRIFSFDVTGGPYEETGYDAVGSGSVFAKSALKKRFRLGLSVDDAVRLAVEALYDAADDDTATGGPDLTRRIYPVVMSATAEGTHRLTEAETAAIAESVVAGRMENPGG
T4 sequence (A4X745 1-260 partner): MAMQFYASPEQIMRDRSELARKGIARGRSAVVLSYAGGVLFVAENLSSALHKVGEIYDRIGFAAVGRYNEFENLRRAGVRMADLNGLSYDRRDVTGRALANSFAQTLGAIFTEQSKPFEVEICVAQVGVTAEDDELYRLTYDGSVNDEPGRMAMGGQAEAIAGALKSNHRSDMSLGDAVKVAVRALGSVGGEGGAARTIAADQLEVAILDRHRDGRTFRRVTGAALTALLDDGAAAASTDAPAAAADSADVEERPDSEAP

[5] = molecular target: T5, α/β1 M45F/A49V proteasome complex (Salinispora tropica, UniProt A4X744, A102V/M98F); assay: Proteasome inhibition; type: biochemical
T5 sequence (A4X744 54-279 M98F/A102V): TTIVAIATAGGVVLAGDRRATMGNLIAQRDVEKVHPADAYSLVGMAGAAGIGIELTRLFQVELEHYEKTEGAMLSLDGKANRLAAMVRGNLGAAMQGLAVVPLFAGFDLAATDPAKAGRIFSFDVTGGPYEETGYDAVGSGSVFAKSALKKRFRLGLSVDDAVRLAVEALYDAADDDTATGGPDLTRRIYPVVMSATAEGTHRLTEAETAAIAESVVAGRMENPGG
T5 sequence (A4X745 1-260 partner): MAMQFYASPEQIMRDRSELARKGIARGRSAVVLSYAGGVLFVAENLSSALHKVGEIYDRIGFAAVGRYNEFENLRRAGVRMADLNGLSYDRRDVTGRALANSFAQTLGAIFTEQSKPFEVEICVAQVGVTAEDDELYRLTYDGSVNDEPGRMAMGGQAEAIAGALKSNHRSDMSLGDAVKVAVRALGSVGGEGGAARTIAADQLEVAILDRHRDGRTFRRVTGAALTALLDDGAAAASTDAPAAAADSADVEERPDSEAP

[6] = molecular target: T6, α/SalI F45M proteasome complex (Salinispora tropica, UniProt A4X3P0, F93M); assay: Proteasome inhibition; type: biochemical
T6 sequence (A4X3P0 49-282 F93M): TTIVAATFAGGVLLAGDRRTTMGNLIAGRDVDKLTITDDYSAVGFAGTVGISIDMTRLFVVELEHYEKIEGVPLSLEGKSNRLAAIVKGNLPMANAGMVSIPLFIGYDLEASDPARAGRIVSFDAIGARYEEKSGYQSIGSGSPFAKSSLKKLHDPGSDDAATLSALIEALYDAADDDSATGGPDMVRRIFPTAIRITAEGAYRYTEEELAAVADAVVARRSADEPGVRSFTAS
T6 sequence (A4X745 1-260 partner): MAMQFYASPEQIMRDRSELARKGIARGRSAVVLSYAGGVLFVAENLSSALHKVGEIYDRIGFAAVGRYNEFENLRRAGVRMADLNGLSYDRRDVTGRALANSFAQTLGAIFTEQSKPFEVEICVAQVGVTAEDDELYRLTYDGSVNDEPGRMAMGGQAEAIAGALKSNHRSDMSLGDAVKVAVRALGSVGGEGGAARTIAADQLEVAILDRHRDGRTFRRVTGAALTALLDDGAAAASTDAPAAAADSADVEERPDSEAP

[7] = molecular target: T1, α/β1 20S proteasome complex; assay: Time-dependence of inhibition, α/β1; type: biochemical; conditions: 0.5–100 μM inhibitor, Z-VKM-amc, 3.5 h, 30 °C
Procedure, shortened: (§1)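 Purified S. tropica α/β1 or α/SalI complex (His6-α, E. coli-expressed) in 50 mM Tris-HCl pH 8.0. Test compound (0.5–100 μM final) and 40 μM Z-VKM-amc were pre-warmed to 30 °C. Pre-warmed enzyme was added to 20 μg ml−1 (27 nM) final. Fluorescence (ex 355/em 460 nm) was read every minute for 3.5 h at a constant 30 °C.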

[8] = molecular target: T2, α/SalI 20S proteasome complex; assay: Time-dependence of inhibition, α/SalI; type: biochemical; conditions: 0.5–100 μM inhibitor, Z-VKM-amc, 3.5 h, 30 °C
Procedure, shortened: as §1

[9] = molecular target: T1, α/β1 20S proteasome complex; assay: Irreversibility of inhibition; type: biochemical; conditions: 250 μM inhibitor for 1.5 h at 30 °C, Z-VKM-amc
Procedure, shortened: (§2)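 Recombinant S. tropica proteasome (His6-tagged α coexpressed with untagged β1 or SalI in E. coli BL21(DE3); Ni-NTA then size-exclusion purified). Enzyme at 20 μg ml−1 in 50 mM Tris-HCl pH 8.0 was held with 250 μM test compound or matching DMSO, 1.5 h, 30 °C. It was buffer-exchanged three times on 30 kDa cutoff filters, then added to 40 μM Z-VKM-amc. Fluorescence (ex 355/em 460 nm) was read every minute for 3 h at 30 °C.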

[10] = molecular target: T2, α/SalI 20S proteasome complex; assay: Irreversibility of inhibition; type: biochemical; conditions: 250 μM inhibitor for 1.5 h at 30 °C, Z-VKM-amc
Procedure, shortened: as §2

[11] = molecular target: the molecule itself; assay: native gel or EMSA
[12] = IC50, α/SalI complex, substrate Z-VKM-amc 40 μM, mean ± SD, N = 3

Molecule: CC(C)[C@H](O)[C@@]12NC(=O)[C@H](CCCl)[C@]1(C)OC2=O [Antiprotealide, antiprotealide]
- IC50 [1]: 104 ± 7.2 µM
- IC50 [2]: > 250 µM

Molecule: CC(C)C[C@H](NC(=O)[C@H](Cc1ccccc1)NC(=O)c1cnccn1)B(O)O [Bortezomib, bortezomib, reference compound]
- IC50 [2, 12]: 42.7 ± 3.4 µM
- fold increase in IC50 with the α/SalI complex in comparison to the α/β1 complex (resistance) [2]: 13 fold

Molecule: C[C@@]12OC(=O)[C@]1([C@@H](O)[C@@H]1C=CCCC1)NC(=O)[C@@H]2CCCl [Salinosporamide A, salinosporamide A]
- IC50 [3]: 1.2 ± 0.1 µM
- IC50 [4]: 13.6 ± 2.2 µM
- increase in IC50 of α/β1 A49V mutant ([4]; α/β1 A49V versus wild-type α/β1, Z-VKM-amc): greater than a ten-fold increase
- IC50 [5]: 15.3 ± 2.2 µM
- IC50 ([2]; IC50, α/SalI complex, substrate Suc-LLVY-amc 40 μM, mean ± SD, N = 3): 52 ± 3.5 µM
- IC50 [2, 12]: 36.8 ± 2.4 µM
- fold increase in IC50 with the α/SalI complex in comparison to the α/β1 complex (resistance) [2]: 16–30 fold and 30 fold
- IC50 [6]: 45.5 ± 2.3 µM
- time-dependence of inhibition [7]: time-dependent inhibition
- time-dependence of inhibition [8]: time-dependent inhibition
- recovery of proteolytic activity after buffer exchange to remove inhibitor [9]: no recovery of proteolytic activity
- recovery of proteolytic activity after buffer exchange to remove inhibitor [10]: no recovery of proteolytic activity

Molecule: CC[C@H]1C(=O)N[C@@]2([C@@H](O)[C@@H]3C=CCCC3)C(=O)O[C@@]12C [Salinosporamide B, salinosporamide B]
- IC50 [2, 12]: 139 ± 27.3 µM
- fold increase in IC50 with the α/SalI complex in comparison to the α/β1 complex (resistance) [2]: 7 fold

Molecule: C[C@@]12OC(=O)[C@]1([C@@H](O)C1CCC1)NC(=O)[C@@H]2CCCl [Salinosporamide X3, salinosporamide X3]
- IC50 [1]: > 250 µM
- IC50 [2]: > 250 µM

Molecule: CCC[C@H](O)[C@@]12NC(=O)[C@H](CCCl)[C@]1(C)OC2=O [Salinosporamide X5, salinosporamide X5]
- IC50 [1]: > 250 µM
- IC50 [2]: > 250 µM

Molecule: C[C@@]12OC(=O)[C@]1([C@@H](O)[C@@H]1C=CCC1)NC(=O)[C@@H]2CCCl [Salinosporamide X7, salinosporamide X7]
- IC50 [1]: 3.6 ± 0.2 µM
- IC50 [2]: > 250 µM

B1: Salinispora tropica CNB-440 20S proteasome α-subunit (Strop_2245) (natural protein, UniProt A4X745 1-260, looked up)
chain: MAMQFYASPEQIMRDRSELARKGIARGRSAVVLSYAGGVLFVAENLSSALHKVGEIYDRIGFAAVGRYNEFENLRRAGVRMADLNGLSYDRRDVTGRALANSFAQTLGAIFTEQSKPFEVEICVAQVGVTAEDDELYRLTYDGSVNDEPGRMAMGGQAEAIAGALKSNHRSDMSLGDAVKVAVRALGSVGGEGGAARTIAADQLEVAILDRHRDGRTFRRVTGAALTALLDDGAAAASTDAPAAAADSADVEERPDSEAP
- binding result [11]: binds

B2: Salinispora tropica CNB-440 20S proteasome β-subunit β1 (Strop_2244) (natural protein, UniProt A4X744 54-279, looked up)
chain: TTIVAIATAGGVVLAGDRRATMGNLIAQRDVEKVHPADAYSLVGMAGAAGIGIELTRLFQVELEHYEKTEGAMLSLDGKANRLAAMVRGNLGAAMQGLAVVPLFAGFDLAATDPAKAGRIFSFDVTGGPYEETGYDAVGSGSVFAKSALKKRFRLGLSVDDAVRLAVEALYDAADDDTATGGPDLTRRIYPVVMSATAEGTHRLTEAETAAIAESVVAGRMENPGG
- binding result [11]: binds

B3: SalI, proteasome β-subunit of the salinosporamide biosynthetic gene cluster (Strop_1015) (natural protein, Salinispora tropica CNB-440, UniProt A4X3P0 49-282, looked up)
chain: TTIVAATFAGGVLLAGDRRTTMGNLIAGRDVDKLTITDDYSAVGFAGTVGISIDMTRLFVVELEHYEKIEGVPLSLEGKSNRLAAIVKGNLPMANAGMVSIPLFIGYDLEASDPARAGRIVSFDAIGARYEEKSGYQSIGSGSPFAKSSLKKLHDPGSDDAATLSALIEALYDAADDDSATGGPDMVRRIFPTAIRITAEGAYRYTEEELAAVADAVVARRSADEPGVRSFTAS
- binding result [11]: binds
